Test results reported in article PMC4532310 (Nature, 2015).
Entries after “also recorded” stand apart in the source; their conditions may differ. Bridges are numbered along the chain shown (N, C = ends). Where no end group is shown, it is not given here.

T1: ER ectodomain (ERΔK-GFP) (Arabidopsis thaliana, UniProt Q42371)
T1 sequence (Q42371 25-580 limits assumed): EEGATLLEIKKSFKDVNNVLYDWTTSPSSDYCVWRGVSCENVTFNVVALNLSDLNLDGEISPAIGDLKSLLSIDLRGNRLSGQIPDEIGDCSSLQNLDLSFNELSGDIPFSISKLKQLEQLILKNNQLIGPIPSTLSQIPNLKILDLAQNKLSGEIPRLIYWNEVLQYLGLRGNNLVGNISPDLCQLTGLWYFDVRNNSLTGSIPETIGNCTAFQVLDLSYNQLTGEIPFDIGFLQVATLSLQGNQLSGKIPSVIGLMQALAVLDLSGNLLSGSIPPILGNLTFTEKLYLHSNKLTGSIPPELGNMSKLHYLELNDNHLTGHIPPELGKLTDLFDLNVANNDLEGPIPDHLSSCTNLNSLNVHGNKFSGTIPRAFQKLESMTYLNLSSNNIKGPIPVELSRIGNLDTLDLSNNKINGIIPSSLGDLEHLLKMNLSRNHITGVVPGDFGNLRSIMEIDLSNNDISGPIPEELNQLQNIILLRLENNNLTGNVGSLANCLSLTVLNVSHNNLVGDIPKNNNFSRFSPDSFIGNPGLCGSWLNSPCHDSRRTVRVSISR

T2: TMM (TOO MANY MOUTHS), TMM-GFP (Arabidopsis thaliana, UniProt Q9SSD1)
T2 sequence (Q9SSD1 24-496): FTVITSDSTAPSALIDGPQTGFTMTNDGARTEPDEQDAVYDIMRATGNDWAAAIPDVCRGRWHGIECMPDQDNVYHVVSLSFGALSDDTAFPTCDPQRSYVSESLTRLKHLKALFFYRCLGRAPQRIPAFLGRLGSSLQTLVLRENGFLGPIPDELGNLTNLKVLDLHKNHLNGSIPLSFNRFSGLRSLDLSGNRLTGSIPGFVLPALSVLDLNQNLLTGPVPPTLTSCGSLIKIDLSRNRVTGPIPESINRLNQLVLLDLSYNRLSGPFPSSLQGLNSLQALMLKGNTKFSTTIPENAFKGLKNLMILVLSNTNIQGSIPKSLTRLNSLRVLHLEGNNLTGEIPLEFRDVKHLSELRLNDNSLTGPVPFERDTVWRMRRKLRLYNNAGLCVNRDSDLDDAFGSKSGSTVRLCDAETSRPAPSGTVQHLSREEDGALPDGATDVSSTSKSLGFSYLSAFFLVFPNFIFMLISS

T3: ER (ERECTA) ectodomain, ERΔK-GFP (Arabidopsis thaliana, UniProt Q42371)
T3 sequence (Q42371 25-580 limits assumed): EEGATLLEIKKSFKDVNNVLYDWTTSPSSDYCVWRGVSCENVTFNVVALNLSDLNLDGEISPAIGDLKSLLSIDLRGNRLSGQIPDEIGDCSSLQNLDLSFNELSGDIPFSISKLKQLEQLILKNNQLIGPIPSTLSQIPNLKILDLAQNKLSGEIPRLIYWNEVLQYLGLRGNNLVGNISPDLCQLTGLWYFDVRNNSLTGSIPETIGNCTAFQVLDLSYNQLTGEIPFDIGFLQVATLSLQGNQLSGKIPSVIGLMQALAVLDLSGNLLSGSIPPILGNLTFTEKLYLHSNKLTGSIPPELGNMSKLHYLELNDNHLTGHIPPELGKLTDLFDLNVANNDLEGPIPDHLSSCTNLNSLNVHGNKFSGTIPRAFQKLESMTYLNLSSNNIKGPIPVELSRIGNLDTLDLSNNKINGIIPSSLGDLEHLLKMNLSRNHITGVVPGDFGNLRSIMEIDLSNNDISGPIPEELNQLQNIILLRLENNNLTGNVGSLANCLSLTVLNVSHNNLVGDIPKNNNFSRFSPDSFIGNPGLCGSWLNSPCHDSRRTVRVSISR


Legend:
ER ectodomain (ERΔK-GFP) = target: T1, ER ectodomain (ERΔK-GFP); assay: Ligand competition assay, Stomagen vs MEPF2-MYC-HIS for binding to ER
Method in brief: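 ER ectodomain–GFP (ERΔK-GFP) is expressed in N. benthamiana, and microsomal fractions are prepared. Fractions are incubated with 1 μM bioactive MEPF2-MYC-HIS plus Stomagen at 0-23.4 μM, then ER is immunoprecipitated. The co-IP'd tagged MEPF2 is immunoblotted first, and the same blot is re-probed with anti-Stomagen antibody. Blots are quantified from four biological replicates (S.E.M.), and IC50 is derived from this immunoblot-based quantification.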

[1] = target: T2, TMM (TOO MANY MOUTHS), TMM-GFP; assay: QCM direct binding, TMM-GFP-functionalized chip; settings: frequency change, phosphate buffer, 4°C
Method in brief: (§1)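 Purified GFP-fused receptors (ERΔK-GFP, TMM-GFP) or control GFP are obtained from N. benthamiana. They are immobilised on gold QCM chips via anti-GFP antibody. Solutions of HPLC-purified, bioassay-verified bioactive peptide are then introduced, and binding is recorded as frequency change. Each run yields 10-20 points (average, SD). Replicate runs: ER n=4 Stomagen, n=2 MEPF2; TMM n=2 Stomagen, n=3 MEPF2; GFP n=3 Stomagen, n=2 MEPF2.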

[2] = test system: Arabidopsis wild-type seedlings, abaxial cotyledon epidermis; assay type: in vivo; settings: independent batch of Stomagen used in Fig. 3c, five days, n=8 (Peak 1), n=6 (Peak 2)
TMM = assay: Co-IP with TMM-GFP; assay type: binding, Arabidopsis; settings: N. benthamiana microsomal fraction; 1 μM peptide; anti-GFP IP
[3] = target: T3, ER (ERECTA) ectodomain, ERΔK-GFP; assay: QCM direct binding, ERΔK-GFP-functionalized chip; settings: frequency change, phosphate buffer, 4°C
Method in brief: as §1

GFP = assay: QCM direct binding, control GFP chip; settings: frequency change, phosphate buffer, 4°C, Stomagen n=3, MEPF2 n=2
Method in brief: as §1

MPK3 and MPK6 = assay: MAPK phosphorylation assay in Arabidopsis seedlings; assay type: in vivo; settings: MEPF2 2.5 μM, Arabidopsis wild-type seedlings; anti-phosphoERK immunoblot
Method in brief: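 Peptide (MEPF2) is applied to wild-type Arabidopsis seedlings and sampled over a time course. Heat-denatured peptide serves as a control. Extracts are immunoblotted with anti-phosphoERK antibody to detect phosphorylated MPK6 and MPK3, and Coomassie-stained total protein is shown. Four and two biological replicates are run for the two blot series.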

[4] = target: ER ectodomain fused to GFP (ERΔK-GFP) (Arabidopsis); assay: co-IP

IC50 [4] [nM] | Molecule | IC50 (ER ectodomain (ERΔK-GFP)) [nM] | replacement of MEPF2 for ER-binding (ER ectodomain (ERΔK-GFP); 1 μM bioactive MEPF2-MYC-HIS, increasing Stomagen 0-23.4 μM, IP and immunoblot) | binding to TMM (words) [1] | bioactivity, HPLC peaks of independent batch used for QCM [2] | association with TMM by Co-IP (TMM) | binding to ERΔK-GFP (words) [3] | binding to control GFP (GFP) | binding to TMM (words) ([1]; listed as EPF2) | time after which MPK3/MPK6 phosphorylation declined (MPK3 and MPK6) [h] | time to phosphorylation of MPK3 and MPK6 (MPK3 and MPK6) [min] | binding to ERΔK-GFP (words) ([3]; listed as EPF2)
 | IGSTAPTCTYNECRGCRYKCRAEQVPVEGNDPINSAYHYRCVCHR (disulfide 8-41, 13-20, 16-43) [Stomagen] | 454 | replaced MEPF2 for ER-binding | bound to TMM with high affinity; also recorded: bind to ER and TMM with a similar affinity | bioactive | associates with all ER-family RKs and TMM | saturable binding to the ER ectodomain fused to GFP (ERΔK-GFP) with similar dissociation constants at a nanomolar range; also recorded: bind to ER and TMM with a similar affinity | No significant binding |  |  |  | 
 | TGSSLPDCSYACGACSPCKRVMISFECSVAESCSVIYRCTCRGRYYHVPSRA (disulfide 8-39, 12-18, 15-41, 27-33) [MEPF2] |  |  | bound to TMM with high affinity |  |  | saturable binding to the ER ectodomain fused to GFP (ERΔK-GFP) with similar dissociation constants at a nanomolar range | No significant binding | bind to ER and TMM with a similar affinity | 2 | 10 | bind to ER and TMM with a similar affinity
454 | IGSTAPTCTYNECRGCRYKCRAEQVPVEGNDPINSAYHYRCVCHR [Stomagen/EPF-LIKE9 peptide (bioactive Stomagen)] |  |  |  |  |  |  |  |  |  |  | 
